Activity calls are given as the source filed them. The rule behind the calls is not given here.
Columns and labels:
[1] = test system: Brucella pseudogrignonensis; experiment: Antibacterial activity against Ochrobactrum pseudogrignonense 4-4DEP at 30 ug/disk after 24 to 48 hrs by disk diffusion method; type: functional; settings: for zone of inhibition at 30 µg/disc: read-out: DIZ
Outline: (§1)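 Marine bacterial isolate from a heavily fouled surface, identified by 16S rRNA gene sequence. Agar disk diffusion: sterilised 5.2 mm paper disks loaded with 30 µg pure compound in CH2Cl2 and dried 3 h at room temperature. Plates were seeded with 100 µL of overnight culture (10^6 cfu/mL) and incubated 24 and 48 h at 26 °C. Read-out was inhibition zone diameter, run in triplicate.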

[2] = test system: Brucella pseudogrignonensis; experiment: Antibacterial activity against Ochrobactrum pseudogrignonense 21-6PIN at 30 ug/disk after 24 to 48 hrs by disk diffusion method; type: functional; settings: for zone of inhibition at 30 µg/disc: read-out: DIZ; outline: as §1
[3] = test system: Alteromonas sp.; experiment: Antibacterial activity against Alteromonas sp. 11-6DEP at 30 ug/disk after 24 to 48 hrs by disk diffusion method; type: functional; settings: for zone of inhibition at 30 µg/disc: read-out: DIZ
Outline: (§2)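 Disk diffusion on agar plates against marine bacterial isolates from a heavily fouled surface, identified by 16S rRNA sequencing. 5.2 mm sterilized paper disks loaded with 30 µg compound in CH2Cl2, dried 3 h at room temperature, then placed on plates spread with 100 µL overnight culture (10^6 cfu/mL). Inhibition zone diameter read after 24 and 48 h at 26 °C. Cu2O 600 µg/disk positive control, CH2Cl2 solvent control, triplicate.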

[4] = test system: Oceanobacillus iheyensis; experiment: Antibacterial activity against Oceanobacillus iheyensis 31-C at 30 ug/disk after 24 to 48 hrs by disk diffusion method; type: functional; settings: for zone of inhibition at 30 µg/disc: read-out: DIZ; outline: as §2
[5] = test system: Bacillus sp.; experiment: Antibacterial activity against Bacillus sp. 10-6DEP at 30 ug/disk after 24 to 48 hrs by disk diffusion method; type: functional; settings: Bacillus sp. (in: firmicutes), read-out: DIZ; outline: as §2
[6] = test system: Kocuria sp. 10-4DEP; experiment: Antibacterial activity against Kocuria sp. 10-4DEP at 30 ug/disk after 24 to 48 hrs by disk diffusion method; type: functional; settings: for zone of inhibition at 30 µg/disc: read-out: DIZ; outline: as §2
[7] = test system: Brucella pseudogrignonensis; experiment: Antibacterial activity against Ochrobactrum pseudogrignonense 21-6PIN after 24 to 48 hrs by disk diffusion method; type: functional
Outline: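 MIC by agar disk diffusion per NCCLS against the marine isolate 21-6PIN. Loadings per disk were 30, 16, 8, 4, 2, 1 and 0.5 µg, delivered in MeOH, with methanol alone as negative control. Run in triplicate.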

[8] = test system: Bacillus sp.; experiment: Antibacterial activity against Bacillus sp. 10-6DEP after 24 to 48 hrs by disk diffusion method; type: functional
Outline: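 MIC by agar disk diffusion (NCCLS) against Bacillus sp. 10-6DEP. Disks loaded with 30, 16, 8, 4, 2, 1 and 0.5 µg delivered in MeOH. Methanol alone as negative control. Triplicate.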

[9] = test system: Escherichia coli; experiment: Antiquorum sensing activity against Escherichia coli pS401 assessed as inhibition of Pseudomonas putida IsoF derived acyl-homoserinelactone-induced bioluminescence upto 200 ug after overnight incubation
Outline: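 Biosensor agar overlay. E. coli pS401 and P. putida IsoF grown in LB broth. 15 mL of each culture mixed into LB soft agar (0.8%) and poured over prewarmed LB agar plates. Paper disks received 10 or 20 µL of a 10 mg/mL compound solution. Plates incubated overnight at 37 °C and luminescence imaged. QS inhibition was scored where light was lost but growth around the disk was unaffected.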

[10] = test system: Brucella pseudogrignonensis; experiment: Antibacterial activity against Ochrobactrum pseudogrignonense 4-4DEP after 24 to 48 hrs by disk diffusion method; type: functional

## C=C(C)[C@H]1CC/C(C)=C/CC[C@@](C)(Cl)[C@H](O)CC/C(COC(C)=O)=C\[C@@H]1OC(C)=O
[1]
  zone of inhibition at 30 µg/disc: 6 mm
[2]
  diameter of the inhibition zone (DIZ): inactive
[3]
  diameter of the inhibition zone (DIZ): inactive
[4]
  zone of inhibition at 30 µg/disc: 6 mm
[5]
  zone of inhibition at 30 µg/disc: 8 mm
[6]
  diameter of the inhibition zone (DIZ): inactive
[7]
  MIC: >30 µg
[8]
  MIC: >30 µg

## C=C(C)[C@H]1CC/C(C)=C/C/C=C(\C)[C@H](O)CC/C(COC(C)=O)=C\[C@@H]1OC(C)=O
[1]
  zone of inhibition at 30 µg/disc: 6 mm
[2]
  zone of inhibition at 30 µg/disc: 8 mm
[3]
  zone of inhibition at 30 µg/disc: 6 mm
[4]
  zone of inhibition at 30 µg/disc: 6 mm
[5]
  zone of inhibition at 30 µg/disc: 8 mm
[6]
  zone of inhibition at 30 µg/disc: 6 mm
[7]
  MIC: 30 µg
[9]
  Activity: Active
[8]
  MIC: 30 µg
[10]
  MIC: >30 µg

## C=C1CC/C=C(\C)CC[C@H](C(=C)C)[C@@H](OC(C)=O)/C=C(/COC(C)=O)CC[C@H]1O
[1]
  zone of inhibition at 30 µg/disc: 6 mm
[2]
  zone of inhibition at 30 µg/disc: 6 mm
[3]
  diameter of the inhibition zone (DIZ): inactive
[4]
  zone of inhibition at 30 µg/disc: 6 mm
[5]
  zone of inhibition at 30 µg/disc: 8 mm
[6]
  zone of inhibition at 30 µg/disc: 6 mm
[7]
  MIC: >30 µg
[9]
  Activity: Active
[8]
  MIC: >30 µg

## C=C(C)[C@@H]1C/C=C(/COC(C)=O)CC[C@H]2O[C@]2(C)CC/C=C(\C)CC1 [KNIGHTOL ACETATE]
[1]
  diameter of the inhibition zone (DIZ): inactive
[2]
  zone of inhibition at 30 µg/disc: 6 mm
[3]
  diameter of the inhibition zone (DIZ): inactive
[4]
  zone of inhibition at 30 µg/disc: 6 mm
[5]
  zone of inhibition at 30 µg/disc: 6 mm
[6]
  diameter of the inhibition zone (DIZ): inactive
[7]
  MIC: 8 µg
[8]
  MIC: 30 µg
[10]
  MIC: 8 µg

## C=C(C)[C@H]1CC/C(C)=C/CC[C@@]2(C)O[C@@H]2CC/C(COC(C)=O)=C\[C@@H]1O [ASPERDIOL ACETATE]
[1]
  diameter of the inhibition zone (DIZ): inactive
[2]
  zone of inhibition at 30 µg/disc: ≥ 10 mm
[3]
  diameter of the inhibition zone (DIZ): inactive
[4]
  diameter of the inhibition zone (DIZ): inactive
[5]
  zone of inhibition at 30 µg/disc: 8 mm
[6]
  diameter of the inhibition zone (DIZ): inactive
[7]
  MIC: 30 µg
[8]
  MIC: 30 µg
[10]
  MIC: >30 µg

## C=C(C)[C@@H]1C/C=C(/C=O)CC[C@H]2O[C@]2(C)CC/C=C(\C)CC1 [KNIGHTAL]
[1]
  diameter of the inhibition zone (DIZ): inactive
[2]
  zone of inhibition at 30 µg/disc: 6 mm
[3]
  zone of inhibition at 30 µg/disc: 6 mm
[4]
  zone of inhibition at 30 µg/disc: 6 mm
[5]
  zone of inhibition at 30 µg/disc: 8 mm
[6]
  zone of inhibition at 30 µg/disc: 8 mm
[7]
  MIC: 8 µg
[9]
  Activity: Active
[8]
  MIC: 16 µg
[10]
  MIC: 8 µg

## C=C(C)[C@H]1CC/C(C)=C/C/C=C(/C)[C@@H](O)CC/C(COC(C)=O)=C\[C@@H]1OC(C)=O
[1]
  zone of inhibition at 30 µg/disc: 6 mm
[2]
  diameter of the inhibition zone (DIZ): inactive
[3]
  diameter of the inhibition zone (DIZ): inactive
[4]
  diameter of the inhibition zone (DIZ): inactive
[5]
  zone of inhibition at 30 µg/disc: 6 mm
[6]
  diameter of the inhibition zone (DIZ): inactive
[7]
  MIC: >30 µg
[8]
  MIC: >30 µg

## C=C(C)[C@H]1CC/C(C)=C/CC[C@@]2(C)O[C@@H]2CC/C(COC(C)=O)=C\[C@@H]1OC(C)=O
[1]
  zone of inhibition at 30 µg/disc: 6 mm
[2]
  zone of inhibition at 30 µg/disc: ≥ 10 mm
[3]
  diameter of the inhibition zone (DIZ): inactive
[4]
  zone of inhibition at 30 µg/disc: 6 mm
[5]
  zone of inhibition at 30 µg/disc: 8 mm
[6]
  diameter of the inhibition zone (DIZ): inactive
[7]
  MIC: 30 µg
[8]
  MIC: 30 µg
[10]
  MIC: >30 µg

## C=C(C)[C@@H]1C/C=C(/CO)CC[C@H]2O[C@]2(C)CC/C=C(\C)CC1 [KNIGHTOL]
[1]
  diameter of the inhibition zone (DIZ): inactive
[2]
  zone of inhibition at 30 µg/disc: 6 mm
[3]
  zone of inhibition at 30 µg/disc: 6 mm
[4]
  zone of inhibition at 30 µg/disc: 6 mm
[5]
  zone of inhibition at 30 µg/disc: ≥ 10 mm
[6]
  zone of inhibition at 30 µg/disc: ≥ 10 mm
[7]
  MIC: 8 µg
[9]
  Activity: Active
[8]
  MIC: 2 µg

## C=C(C)[C@H]1CC/C(C)=C/CC[C@@]2(C)O[C@@H]2CC/C(CO)=C\[C@@H]1O [ASPERDIOL]
[1]
  diameter of the inhibition zone (DIZ): inactive
[2]
  zone of inhibition at 30 µg/disc: 8 mm
[3]
  diameter of the inhibition zone (DIZ): inactive
[4]
  diameter of the inhibition zone (DIZ): inactive
[5]
  zone of inhibition at 30 µg/disc: 6 mm
[6]
  diameter of the inhibition zone (DIZ): inactive
[7]
  MIC: >30 µg
[8]
  MIC: 4 µg

Source: ChEMBL document CHEMBL1154306, “Cembranoid diterpenes from the Caribbean sea whip Eunicea knighti” (2009)
